Published values gathered from unrelated publications.
Each line is one published result; the experiments were not run side by side.
Target: Dual specificity mitogen-activated protein kinase kinase 3 (MAP2K3, Homo sapiens, UniProt P46734)
Sequence (P46734 1-347, as in one of the studies): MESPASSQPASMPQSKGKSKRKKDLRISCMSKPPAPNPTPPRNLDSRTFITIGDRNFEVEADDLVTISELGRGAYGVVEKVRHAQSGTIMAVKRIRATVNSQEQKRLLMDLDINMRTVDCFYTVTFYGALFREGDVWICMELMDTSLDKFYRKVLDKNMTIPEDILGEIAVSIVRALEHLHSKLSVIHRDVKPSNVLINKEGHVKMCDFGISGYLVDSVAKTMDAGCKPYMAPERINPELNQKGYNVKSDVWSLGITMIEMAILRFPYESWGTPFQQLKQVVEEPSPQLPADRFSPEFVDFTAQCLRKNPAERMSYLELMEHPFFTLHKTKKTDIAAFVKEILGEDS

For `C[C@@H]1CCN(c2nccc(-c3cnn4ncccc34)n2)C1`, the remaining binding was 69% (binding; 1 µM).
The activity vs control of `Cc1ccc(C(=O)NCc2ccsc2)cc1C#Cc1cn(C(C)C)c2ncnc(N)c12` is reported as 77% (enzyme activity; inhibitor; 1 µM).
With `O=C(Nc1cnn(-c2csc(C(=O)NC3COC3)c2)c1)Nc1c(F)cccc1Cl` the remaining activity was 111% (enzyme activity; inhibitor; 5 µM).
The remaining activity of `Cc1ccc(C(=O)Nc2ccc(CN3CCN(C)CC3)c(C(F)(F)F)c2)cc1C#Cc1cnc2cccnn12` is reported as 94% (enzyme activity; inhibitor; 23.5 nM).
With `Cc1c(NC(=O)c2cc(C(N)=O)nc3cc(F)ccc23)c(C(F)(F)F)nn1Cc1ccc(C(C)(C)C)cc1` the remaining binding was 90% (cell-free assay; competition with immobilised ligand; 1 µM).
With `Nc1ncnc2occ(-c3ccc(NC(=O)Nc4cc(C(F)(F)F)ccc4F)cc3)c12` the remaining signal was 11% (cell-free assay; inhibitor; 20 µM).
`CC/C(=N\NC(=O)NCc1cccc(O)c1)c1ccc(O)c(C)c1O` gave an inhibition of -2.5% (enzyme activity; inhibitor; 0.1 µM).
`CN1CC(Oc2cnc(C#N)cc2-c2ccn3nc(NC(=O)C4CC4)cc3c2)C1` gave an inhibition of -8% (enzyme activity; inhibitor; 1 µM).
`CC(=O)C1=C(C)N(c2cccc(C(F)(F)F)c2)C(=O)N[C@@H]1c1ccc(C#N)nc1` gave a remaining binding of 95.2% (cell-free assay; competition with immobilised ligand; 1 µM).
The remaining activity of `Cc1sc(C(=O)NC2COC2)cc1-n1cc(NC(=O)Nc2c(F)cccc2Cl)cn1` is reported as 88.8% (enzyme activity; inhibitor; 10 µM).
